Assay outcomes: PubChem BioAssay, several laboratories
IDE act = IDE (human) activation, cell-based; activation, % at 5.96 µM; 0.073% of 340,000 active; HEK cells, FAbeta-B cleavage, fluorescence polarization; 0% vehicle, 100% cell-free pure enzyme wells; AID 493087; P14735;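 active = activation above the mean of all tested compounds plus 3 SD, set per screening campaign, cut at about 17% in these data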
Target sequence (P14735 whole entry, looked up): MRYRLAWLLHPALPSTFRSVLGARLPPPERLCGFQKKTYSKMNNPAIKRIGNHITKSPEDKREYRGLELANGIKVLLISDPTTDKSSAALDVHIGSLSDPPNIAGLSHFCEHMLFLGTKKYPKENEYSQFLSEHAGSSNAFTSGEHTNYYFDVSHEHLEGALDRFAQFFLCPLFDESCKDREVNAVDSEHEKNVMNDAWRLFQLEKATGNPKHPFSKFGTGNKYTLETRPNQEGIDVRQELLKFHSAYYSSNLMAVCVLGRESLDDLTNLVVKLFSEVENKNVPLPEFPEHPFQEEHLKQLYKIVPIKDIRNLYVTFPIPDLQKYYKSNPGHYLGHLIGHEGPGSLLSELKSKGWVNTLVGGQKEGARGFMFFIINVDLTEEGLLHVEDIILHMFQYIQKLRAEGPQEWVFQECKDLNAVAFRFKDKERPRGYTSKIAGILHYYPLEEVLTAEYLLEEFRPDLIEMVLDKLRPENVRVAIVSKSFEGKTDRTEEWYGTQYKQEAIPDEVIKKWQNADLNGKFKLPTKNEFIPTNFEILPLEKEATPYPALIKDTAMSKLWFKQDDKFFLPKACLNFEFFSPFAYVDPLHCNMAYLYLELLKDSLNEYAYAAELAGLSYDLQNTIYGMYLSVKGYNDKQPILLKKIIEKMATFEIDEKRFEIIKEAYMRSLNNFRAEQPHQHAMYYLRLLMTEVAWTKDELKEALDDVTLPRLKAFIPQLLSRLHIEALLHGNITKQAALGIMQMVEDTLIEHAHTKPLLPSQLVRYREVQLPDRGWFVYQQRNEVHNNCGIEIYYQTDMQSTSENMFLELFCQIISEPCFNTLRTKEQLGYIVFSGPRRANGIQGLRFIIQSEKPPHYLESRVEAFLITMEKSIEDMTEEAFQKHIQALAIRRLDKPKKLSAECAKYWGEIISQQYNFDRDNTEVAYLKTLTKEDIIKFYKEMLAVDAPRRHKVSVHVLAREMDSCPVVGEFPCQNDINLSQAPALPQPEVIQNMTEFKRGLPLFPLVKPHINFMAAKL
TbMetRS inhib = blocks T. brucei methionyl-tRNA synthetase activity. purified T. brucei MetRS, ATP depletion, Kinase-Glo luminescence. inhibition, % at 11.9 µM. 0.4% of 360,000 active;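 active = inhibition above a per-plate cutoff of the control wells' mean inhibition plus 3 SD, cut at about 5.5% in these data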
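Material: T. brucei methionyl-tRNA synthetase, purified; reagent: substrates ATP, L-methionine and bulk Escherichia coli tRNA; dosing: 11.9 µM single point; timing: 15 min plus 2 h at 25 °C; detection: luminescence of leftover ATP; evaluation: % inhibition; control set: DMSO-only wells as low control; replicates: singlicate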
IDE cell inh = inhibits human insulin-degrading enzyme in HEK cells; inhibition, % at 5.59 µM; 0.41% of 320,000 active; P14735; FAbetaB cleavage, fluorescence polarization;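 active = percent inhibition above the average of all tested compounds plus 3 SD, set per screening campaign, cut at about 16% in these data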;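 also: IDE supplied by intact live HEK cells; FP after avidin binding of uncleaved biotin substrate so inhibition keeps polarization high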
CSN inh = inhibitors of human CSN-mediated cullin deneddylation; inhibition, % at 12.5 µM; Purified CSN, SCF-Nedd8-OG deneddylation, fluorescence polarization; 0.38% of 360,000 active; AID 651999;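 active = pattern-corrected inhibition above about 35%, with an unprinted fluorescence ratio check between 0.5 and 1.5, limit read from the data, passing the limit was not always enough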
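Material: human Csn5 produced in HEK293T cells; Input: enzyme 0.24 nM; Reagent: SCFSkp2-Nedd8OG substrate at 10 nM final; Dosing: 12.5 µM compound; Incubation: 90 min reaction at room temperature; Detection: fluorescence polarization of the substrate; Evaluation: % inhibition of substrate cleavage by Csn5; Control set: substrate-only high control, full reaction low control.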
TPT1 inh = inhibitors of Candida albicans tRNA 2'-phosphotransferase TPT1; 0.81% of 300,000 active; recombinant caTPT1, FP RNA substrate dephosphorylation; inhibition, % at 5 µM;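 active = inhibition above the mean of all tested compounds plus 3 SD, set per screening campaign, cut at about 24% in these data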
HNF4A DNA FP = change in binding of human HNF4 alpha to DNA; 0.3% of 360,000 active; HNF4a-FITC DNA binding, fluorescence polarization, 1 h; activity change, % at 10 µM; P41235; in the data active = activity change above about 30%, passing the limit was not always enough
CSN deneddyl val = Csn5 (human) deneddylation inhibition, single-concentration validation | shares compounds with CSN inh | Csn5 deneddylation of SCF-Nedd8OG, fluorescence polarization, 90 min | inhibition, % at 16.6 µM | 62% of 540 active | AID 720654; in the data active = inhibition above about 50%
MMP-2 counter = blocks human MMP-2 in a CSN deneddylation counter-screen; shares compounds with CSN inh; recombinant MMP-2, FRET substrate fluorescence, 60 min; inhibition, % at 16.6 µM; 33% of 540 active;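 active = corrected plate-normalized z-score of 5 or more, or -5 or less, or inhibition of 15% or more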
Thrombin cntr = blocks bovine thrombin in a CSN deneddylation counter-screen | 49% of 540 active | inhibition, % at 16.6 µM | shares compounds with CSN inh | AID 720656 | bovine thrombin cleavage of Ub4-pepOG, fluorescence polarization;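 active = inhibition at or above a set limit, with a fluorescence interference ratio between 0.5 and a set maximum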
Each line names hits and unclear results; the compound was inactive in the other large screens (follow-up assays come after a bar, where shown). Sampled rows, rich in hits. Any-hit rate of the full collection: about 1.7%.

CC(=O)c1cccc(NC(=O)/C=C/c2ccc([N+](=O)[O-])s2)c1	CSN inh 35 (no result: IDE cell inh, TPT1 inh) | CSN deneddyl val 97 | MMP-2 counter inactive | Thrombin cntr inactive
CCN(CC)CCOC(=O)c1ccc(N/C=C(/C#N)c2nc(-c3ccc4c(c3)OCO4)cs2)cc1	CSN inh 137, HNF4A DNA FP 292 | CSN deneddyl val inactive | MMP-2 counter inactive | Thrombin cntr inactive
Cc1cc(/C=c2\sc3nc4ccccc4n3c2=O)c(C)n1-c1ccc(C(=O)O)cc1	CSN inh 35 (no result: IDE cell inh, TPT1 inh) | CSN deneddyl val inactive | MMP-2 counter inactive | Thrombin cntr 27
O=C1/C(=C\c2ccc(O)c(O)c2)SC(=S)N1Cc1ccccc1	CSN inh 55, HNF4A DNA FP 68 (no result: IDE cell inh, TPT1 inh) | CSN deneddyl val inactive | MMP-2 counter inactive | Thrombin cntr 68
CCN1/C(=C/C=C/c2sc3ccccc3[n+]2CC)Sc2ccccc21	none
O=C1NC(=S)S/C1=C/c1ccc(N2CCOCC2)o1	CSN inh 118 | CSN deneddyl val 100 | MMP-2 counter -25 | Thrombin cntr inactive
Cc1[nH]c(C)c(S(=O)(=O)Nc2ccc(F)cc2Cl)c1C(=O)N1CCCC1	none
COc1cccc(NS(=O)(=O)c2ccc(C)c(C(=O)N3CCCCC3)c2)c1	none
Nc1cc2c3ccccc3ccc2c2ccccc12	CSN inh 46 (no result: IDE cell inh, TPT1 inh) | CSN deneddyl val 82 | MMP-2 counter inactive | Thrombin cntr inactive
CC1(C(=O)NS(=O)(=O)c2ccc(Cl)cc2)CCN1C(=O)C1CC1 (stereo not given)	none (no result: IDE act, IDE cell inh, TPT1 inh)
CN(C)c1ccc(CNC(=O)c2cc(S(=O)(=O)N3CCOCC3)cn2C)cc1	none
COc1ccc(S(=O)(=O)NCc2ccncc2)cc1OC	none
Cc1ccccc1N1C(=O)CC(N(O)c2ccccc2)C1=O (stereo not given)	none
Nc1cccc2c1C(=O)N(C(=O)/C=C/c1ccc(F)cc1)C2=O	CSN inh 37.3 | CSN deneddyl val 69.3 | MMP-2 counter inactive | Thrombin cntr inactive
Cc1ccc(-c2cc(C(=O)N/N=C/c3ccc([N+](=O)[O-])o3)c3ccccc3n2)o1	CSN inh 39.5 (no result: IDE cell inh, TPT1 inh) | CSN deneddyl val 106.6 | MMP-2 counter inactive | Thrombin cntr inactive
Cc1ccc(N=C2NC(=O)/C(=C/C=C/c3ccco3)S2)cc1	CSN inh 49.2 | CSN deneddyl val 93.2 | MMP-2 counter 17.0 | Thrombin cntr inactive
COc1ccc(-c2csc(NC(=O)CSc3nc(C)nc4sc(C(=O)O)c(C)c34)n2)cc1	CSN inh 51 | CSN deneddyl val inactive | MMP-2 counter inactive | Thrombin cntr inactive
C#CCN1C(=O)S/C(=C\c2ccc(-c3ccc(C(=O)O)cc3C)o2)C1=O	CSN inh 38.7 | MMP-2 counter inactive | Thrombin cntr 37.3
CCOC(=O)C(C)N1C(=O)S/C(=C\c2ccc(-c3ccccc3C(=O)O)o2)C1=O (stereo not given)	CSN inh 48.1 | MMP-2 counter 25.3 | Thrombin cntr inactive
CCCc1cc(=O)oc2cc(OCC(=O)Nc3ccc(S(N)(=O)=O)cc3)ccc12	CSN inh 104.2 | CSN deneddyl val inactive | MMP-2 counter 45.9 | Thrombin cntr 32.0
O=C(CSc1nnc(-c2cccc(F)c2)o1)N1CCCC1	none
COc1cc(OC)c(OC)cc1/C=C1\CCC/C(=C\c2cc(OC)c(OC)cc2OC)C1=O	CSN inh 37, HNF4A DNA FP 54 (no result: IDE cell inh, TPT1 inh) | CSN deneddyl val 66 | MMP-2 counter inactive | Thrombin cntr 43
Cc1cc2oc(=O)cc(COC(=O)c3n[nH]c4ccccc34)c2cc1C	none
CC1=C(C(=O)OC(C)C)C(c2ccc(Cl)cc2)n2c(sc(=Cc3ccc(OCC(=O)O)cc3)c2=O)=N1 (stereo not given)	CSN inh 83.7 (no result: IDE act, IDE cell inh, TPT1 inh) | CSN deneddyl val inactive | MMP-2 counter inactive | Thrombin cntr 25.6
COc1cc(NC(=O)CSc2nc3ncnc(N)c3[nH]2)c(C(=O)O)cc1OC	none
O=C(O)CCCN1C(=O)/C(=C\C(Cl)=C\c2ccccc2)SC1=S	CSN inh 40 (no result: IDE cell inh, TPT1 inh) | CSN deneddyl val 75 | MMP-2 counter 30 | Thrombin cntr inactive
CC(=O)OC[C@]12CC[C@H]3[C@@](C)(CC[C@H]4C(C)(C)CCC[C@]34C)[C@@H]1CC(C1=CC(=O)OC1O)O2 (stereo not given in full)	CSN inh 35 (no result: IDE act, IDE cell inh, TPT1 inh) | CSN deneddyl val inactive | MMP-2 counter inactive | Thrombin cntr inactive
Cc1cc2c(=Cc3ccc(N(C)C)cc3)c3ccccc3n2[n+]1C	CSN inh 86 (no result: IDE cell inh, TPT1 inh) | CSN deneddyl val inactive | MMP-2 counter inactive | Thrombin cntr 60
O=C1c2c(O)ccc(O)c2C(=O)c2c(NCCNCCO)ccc(NCCNCCO)c21	CSN inh 44 | CSN deneddyl val inactive | MMP-2 counter 31 | Thrombin cntr inactive
Cn1c(CCN2CCCCC2)nc2cc(NC(=O)NC3CCCCC3)ccc21	none
N#Cc1c(NC(=O)c2ccc(Br)o2)n(-c2ccccc2)c2nc3ccccc3nc12	CSN inh 39, HNF4A DNA FP 88 | CSN deneddyl val 94 | MMP-2 counter inactive | Thrombin cntr inactive
CCCCCCCCCCCCC/C=C/[C@@H](O)[C@@H](N)CO	CSN inh 41 | CSN deneddyl val inactive | MMP-2 counter inactive | Thrombin cntr inactive
CCOc1cc(C(=O)OC(C(=O)NC(=O)NC)c2ccccc2)ccc1OCC(=O)N1CCOCC1 (stereo not given)	none (no result: TPT1 inh)
CCCCn1c(Cn2nc(C(=O)O)c3ccccc3c2=O)nc2cc(S(N)(=O)=O)ccc21	none
Cc1ccc(C(=O)O)cc1-c1ccc(/C=C2/NC(=O)N(c3ccccc3)C2=O)o1	CSN inh 40.8 | MMP-2 counter inactive | Thrombin cntr 20.7
COCCCNC(=O)CC1C(=O)N(Cc2ccccc2)C(C)c2nc3ccccc3n21 (stereo not given)	none
Cc1cccc(NC(=O)CSc2nnc(CNC(=O)c3cccs3)o2)c1C	none
CC(=O)Nc1ccc(S(=O)(=O)NNC(=O)COc2ccc(Cl)cc2Cl)cc1	none
COc1cc(/C=C2\SC(=Nc3ccc(Cl)c(C(=O)O)c3)NC2=O)c(Br)c(Br)c1O	CSN inh 198, HNF4A DNA FP 76 (no result: IDE cell inh, TPT1 inh) | CSN deneddyl val inactive | MMP-2 counter -101 | Thrombin cntr inactive
Cc1ccc(/C=C2\SC(=S)N(Cc3ccccc3)C2=O)o1	CSN inh 115, TPT1 inh 39 | CSN deneddyl val 108 | MMP-2 counter inactive | Thrombin cntr 24
